Reference: ChEMBL document CHEMBL4813998, “Structural simplification of evodiamine: Discovery of novel tetrahydro-β-carboline derivatives as potent antitumor agents” (Bioorg Med Chem Lett, 2021)
Active and inactive are the calls of the source. No cut-off for these calls is given here.

Key:
[1] = Antiproliferative activity against human HCT116 cells assessed as growth inhibition by CCK8 assay; format: functional, cell-based, Epithelial cell; conditions: epithelial cell
[2] = Antiproliferative activity against human A549 cells assessed as growth inhibition by CCK8 assay; format: functional, cell-based, Epithelial cell; conditions: epithelial cell
[3] = Antiproliferative activity against human MDA-MB-231 cells assessed as growth inhibition by CCK8 assay; format: functional, cell-based, Epithelial cell; conditions: epithelial cell
HCT-116 [4] = assay: Induction of apoptosis in human HCT116 cells at 0.03 uM after 48 hrs by annexin V-FITC/propidium iodide staining based flow cytometry (RVB = 6.77%); format: functional
Method in brief: (§1)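 HCT116 cells were treated at 0.03, 0.15, 0.75 or 1.5 μM for 48 h. They were then stained with Annexin V/PI and analysed by flow cytometry, and apoptotic cells were reported as a percentage. An untreated control was run alongside.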

HCT-116 [5] = assay: Induction of apoptosis in human HCT116 cells at 0.15 uM after 48 hrs by annexin V-FITC/propidium iodide staining based flow cytometry (RVB = 6.77%); format: functional; method in brief: as §1
HCT-116 [6] = assay: Induction of apoptosis in human HCT116 cells at 0.75 uM after 48 hrs by annexin V-FITC/propidium iodide staining based flow cytometry (RVB = 6.77%); format: functional; method in brief: as §1
HCT-116 [7] = assay: Induction of apoptosis in human HCT116 cells at 1.5 uM after 48 hrs by annexin V-FITC/propidium iodide staining based flow cytometry (RVB = 6.77%); format: functional; method in brief: as §1
HCT-116 [8] = assay: Induction of cell cycle arrest in human HCT-116 cells assessed as accumulation at G2/M phase at 0.03 uM after 24 hrs by propidium iodide staining based flow cytometric analysis (reference value: 27.78%); format: functional
HCT-116 [9] = assay: Induction of cell cycle arrest in human HCT-116 cells assessed as accumulation at G2/M phase at 0.15 uM after 24 hrs by propidium iodide staining based flow cytometric analysis (reference value: 27.78%); format: functional
HCT-116 [10] = assay: Induction of cell cycle arrest in human HCT-116 cells assessed as accumulation at G2/M phase at 0.75 uM after 24 hrs by propidium iodide staining based flow cytometric analysis (reference value: 27.78%); format: functional
HCT-116 [11] = assay: Induction of cell cycle arrest in human HCT-116 cells assessed as accumulation at G2/M phase at 0.03 uM after 48 hrs by propidium iodide staining based flow cytometric analysis (reference value: 25.01%); format: functional
HCT-116 [12] = assay: Induction of cell cycle arrest in human HCT-116 cells assessed as accumulation at G2/M phase at 0.15 uM after 48 hrs by propidium iodide staining based flow cytometric analysis (reference value: 25.01%); format: functional
HCT-116 [13] = assay: Induction of cell cycle arrest in human HCT-116 cells assessed as accumulation at G2/M phase at 0.75 uM after 48 hrs by propidium iodide staining based flow cytometric analysis (reference value: 25.01%); format: functional
HCT-116 [14] = assay: Induction of cell cycle arrest in human HCT-116 cells assessed as accumulation at G1 phase at 0.75 uM after 24 hrs by propidium iodide staining based flow cytometric analysis (reference value: 33.16%); format: functional
HCT-116 [15] = assay: Induction of cell cycle arrest in human HCT-116 cells assessed as accumulation at G1 phase at 0.15 uM after 24 hrs by propidium iodide staining based flow cytometric analysis (reference value: 33.16%); format: functional
HCT-116 [16] = assay: Induction of cell cycle arrest in human HCT-116 cells assessed as accumulation at G1 phase at 0.03 uM after 24 hrs by propidium iodide staining based flow cytometric analysis (reference value: 33.16%); format: functional
HCT-116 [17] = assay: Induction of cell cycle arrest in human HCT-116 cells assessed as accumulation at G1 phase at 0.03 uM after 48 hrs by propidium iodide staining based flow cytometric analysis (reference value: 34.38%); format: functional
HCT-116 [18] = assay: Induction of cell cycle arrest in human HCT-116 cells assessed as accumulation at G1 phase at 0.15 uM after 48 hrs by propidium iodide staining based flow cytometric analysis (reference value: 34.38%); format: functional
HCT-116 [19] = assay: Induction of cell cycle arrest in human HCT-116 cells assessed as accumulation at G1 phase at 0.75 uM after 48 hrs by propidium iodide staining based flow cytometric analysis (reference value: 34.38%); format: functional
HCT-116 [20] = assay: Induction of cell cycle arrest in human HCT-116 cells assessed as accumulation at S phase at 0.03 uM after 24 hrs by propidium iodide staining based flow cytometric analysis (reference value: 39.06%); format: functional
HCT-116 [21] = assay: Induction of cell cycle arrest in human HCT-116 cells assessed as accumulation at S phase at 0.15 uM after 24 hrs by propidium iodide staining based flow cytometric analysis (reference value: 39.06%); format: functional
HCT-116 [22] = assay: Induction of cell cycle arrest in human HCT-116 cells assessed as accumulation at S phase at 0.75 uM after 24 hrs by propidium iodide staining based flow cytometric analysis (reference value: 39.06%); format: functional
HCT-116 [23] = assay: Induction of cell cycle arrest in human HCT-116 cells assessed as accumulation at S phase at 0.03 uM after 48 hrs by propidium iodide staining based flow cytometric analysis (reference value: 40.6%); format: functional
HCT-116 [24] = assay: Induction of cell cycle arrest in human HCT-116 cells assessed as accumulation at S phase at 0.15 uM after 48 hrs by propidium iodide staining based flow cytometric analysis (reference value: 40.6%); format: functional
HCT-116 [25] = assay: Induction of cell cycle arrest in human HCT-116 cells assessed as accumulation at S phase at 0.75 uM after 48 hrs by propidium iodide staining based flow cytometric analysis (reference value: 40.6%); format: functional
[26] = biological target: T1, DNA topoisomerase 1 (Homo sapiens) (UniProt P11387); assay: Inhibition of TOP1 (unknown origin) assessed as decrease in relaxation of supercoiled DNA using supercoiled plasmid DNA at 500 uM relative to camptothecin
T1 sequence (whole entry): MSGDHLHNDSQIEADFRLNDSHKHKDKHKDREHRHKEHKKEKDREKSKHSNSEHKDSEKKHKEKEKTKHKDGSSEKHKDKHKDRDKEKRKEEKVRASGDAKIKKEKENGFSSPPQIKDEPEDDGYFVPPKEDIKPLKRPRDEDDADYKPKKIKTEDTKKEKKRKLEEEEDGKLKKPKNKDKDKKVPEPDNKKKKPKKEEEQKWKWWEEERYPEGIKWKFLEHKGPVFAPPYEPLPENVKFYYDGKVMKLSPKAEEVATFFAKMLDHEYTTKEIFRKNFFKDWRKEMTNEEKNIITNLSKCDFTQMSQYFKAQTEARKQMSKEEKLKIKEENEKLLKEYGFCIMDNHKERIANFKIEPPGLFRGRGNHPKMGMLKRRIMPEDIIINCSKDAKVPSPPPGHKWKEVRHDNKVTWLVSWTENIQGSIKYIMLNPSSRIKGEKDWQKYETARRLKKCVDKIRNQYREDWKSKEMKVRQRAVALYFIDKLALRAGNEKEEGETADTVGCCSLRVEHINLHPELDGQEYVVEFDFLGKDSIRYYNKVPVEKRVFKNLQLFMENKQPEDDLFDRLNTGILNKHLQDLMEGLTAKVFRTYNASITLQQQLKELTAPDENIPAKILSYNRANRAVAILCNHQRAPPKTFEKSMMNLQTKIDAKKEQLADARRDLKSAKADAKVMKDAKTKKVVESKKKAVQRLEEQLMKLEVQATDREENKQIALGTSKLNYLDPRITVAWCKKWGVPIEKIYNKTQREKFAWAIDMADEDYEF
Method in brief: (§2)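 Top1-mediated relaxation of supercoiled DNA was tested with compounds at 500 μM and 100 μM. Camptothecin served as the positive control.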

[27] = biological target: T1, DNA topoisomerase 1 (Homo sapiens); assay: Inhibition of TOP1 (unknown origin) assessed as decrease in relaxation of supercoiled DNA using supercoiled plasmid DNA at 100 uM relative to camptothecin; method in brief: as §2
[28] = biological target: DNA topoisomerase 2-alpha (Homo sapiens) (UniProt P11388); assay: Inhibition of TOP2 (unknown origin) assessed as fractured DNA fragments using supercoiled plasmid DNA at 250 uM
Method in brief: (§3)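 Purified Top2 was incubated with DNA and compounds at 250 μM and 100 μM. The read-out was the appearance of fractured DNA fragments, with etoposide as the positive control.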

[29] = biological target: DNA topoisomerase 2-alpha (Homo sapiens) (UniProt P11388); assay: Inhibition of TOP2 (unknown origin) assessed as fractured DNA fragments using supercoiled plasmid DNA at 100 uM relative to etoposide; method in brief: as §3
[30] = biological target: DNA topoisomerase 2-alpha (Homo sapiens) (UniProt P11388); assay: Inhibition of TOP2 (unknown origin) assessed as fractured DNA fragments using supercoiled plasmid DNA at 50 uM relative to etoposide
HCT-116 [31] = assay: Induction of apoptosis in human HCT116 cells assessed as increase in bax protein expression at 0.03 to 1.5 uM after 24 hrs by Western blot analysis; format: functional, cell-based; conditions: dose 0.03-1.5 µM
Method in brief: (§4)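 HCT116 cells were exposed to various concentrations for 24 h. Lysates were then probed by western blot for caspase-9, caspase-3, Bcl-2, Bax and cytochrome C.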

HCT-116 [32] = assay: Induction of apoptosis in human HCT116 cells assessed as decrease in Bcl-2 protein expression at 0.03 to 1.5 uM after 24 hrs by Western blot analysis; format: functional, cell-based; conditions: dose 0.03-1.5 µM; method in brief: as §4
HCT-116 [33] = assay: Induction of apoptosis in human HCT116 cells assessed as increase in caspase-3 expression after 24 hrs by Western blot analysis; format: functional, cell-based; conditions: dose 0.03-1.5 µM; method in brief: as §4
HCT-116 [34] = assay: Induction of apoptosis in human HCT116 cells assessed as increase in caspase-9 expression after 24 hrs by Western blot analysis; format: functional, cell-based; conditions: dose 0.03-1.5 µM; method in brief: as §4
HCT-116 [35] = assay: Antitumor activity against human HCT116 cells xenografted in nude mice assessed as tumor growth inhibition at 50 mg/kg/day, ip administered bid for 21 days relative to control; format: functional, organism-based; conditions: time 21.0 day
Method in brief: (§5)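 HCT116 cells were inoculated into nude mice to form xenografts. Dosing was intraperitoneal at 50 mg/kg/day for 21 consecutive days. Evodiamine was given at the same dosage as the comparator. Tumor growth and body weight after implantation were tracked, and data are reported as mean ± SEM.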

Mus musculus = assay: Toxicity in nude mouse xenografted with human HCT116 cells assessed as body weight loss at 50 mg/kg/day, ip administered bid for 21 days; format: functional, organism-based; conditions: Epithelial cell, time 21.0 day; method in brief: as §5
HCT-116 [36] = assay: Induction of apoptosis in human HCT116 cells assessed as increase in cytochrome c expression after 24 hrs by Western blot analysis; format: functional, cell-based; conditions: dose 0.03-1.5 µM; method in brief: as §4

Chain of DNA topoisomerase 2-alpha (Homo sapiens) (P11388 whole entry, the tested form may be a part): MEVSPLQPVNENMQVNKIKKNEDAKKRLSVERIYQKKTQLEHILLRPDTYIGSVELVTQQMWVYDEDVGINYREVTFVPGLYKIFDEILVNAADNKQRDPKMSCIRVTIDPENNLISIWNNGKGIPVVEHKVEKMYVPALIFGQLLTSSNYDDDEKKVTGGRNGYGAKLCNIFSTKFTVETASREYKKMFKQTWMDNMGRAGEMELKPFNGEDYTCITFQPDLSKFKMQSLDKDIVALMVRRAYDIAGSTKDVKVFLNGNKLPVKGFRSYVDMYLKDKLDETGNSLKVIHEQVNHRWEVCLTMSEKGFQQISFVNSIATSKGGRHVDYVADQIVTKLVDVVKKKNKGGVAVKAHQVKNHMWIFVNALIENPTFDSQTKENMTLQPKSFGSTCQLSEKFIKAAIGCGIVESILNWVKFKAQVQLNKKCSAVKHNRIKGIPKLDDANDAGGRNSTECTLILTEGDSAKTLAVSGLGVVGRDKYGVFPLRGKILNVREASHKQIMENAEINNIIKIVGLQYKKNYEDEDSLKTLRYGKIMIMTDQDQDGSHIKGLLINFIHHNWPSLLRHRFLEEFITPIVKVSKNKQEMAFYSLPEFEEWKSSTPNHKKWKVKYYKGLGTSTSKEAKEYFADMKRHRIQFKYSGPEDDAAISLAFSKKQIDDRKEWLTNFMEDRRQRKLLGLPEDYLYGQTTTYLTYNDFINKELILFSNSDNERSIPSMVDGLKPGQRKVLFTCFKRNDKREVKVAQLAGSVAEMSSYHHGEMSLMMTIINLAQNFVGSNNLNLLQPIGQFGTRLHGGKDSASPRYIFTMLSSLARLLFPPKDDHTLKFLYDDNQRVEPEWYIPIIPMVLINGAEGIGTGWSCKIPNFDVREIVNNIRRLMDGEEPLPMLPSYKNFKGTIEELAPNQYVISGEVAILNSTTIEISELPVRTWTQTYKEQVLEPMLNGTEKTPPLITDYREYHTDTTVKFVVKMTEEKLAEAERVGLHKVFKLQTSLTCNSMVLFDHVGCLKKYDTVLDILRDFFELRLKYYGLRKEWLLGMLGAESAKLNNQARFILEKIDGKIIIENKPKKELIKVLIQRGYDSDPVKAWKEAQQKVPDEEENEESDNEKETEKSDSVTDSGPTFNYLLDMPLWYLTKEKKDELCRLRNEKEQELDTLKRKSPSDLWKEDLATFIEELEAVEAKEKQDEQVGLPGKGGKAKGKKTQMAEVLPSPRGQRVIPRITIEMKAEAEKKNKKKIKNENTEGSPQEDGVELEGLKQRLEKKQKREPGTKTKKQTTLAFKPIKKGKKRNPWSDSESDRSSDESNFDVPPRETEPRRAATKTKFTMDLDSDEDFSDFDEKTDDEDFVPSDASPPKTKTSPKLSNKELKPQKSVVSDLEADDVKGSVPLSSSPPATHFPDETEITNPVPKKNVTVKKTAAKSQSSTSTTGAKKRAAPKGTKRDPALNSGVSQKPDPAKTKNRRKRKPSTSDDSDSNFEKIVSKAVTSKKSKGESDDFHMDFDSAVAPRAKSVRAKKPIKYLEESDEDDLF

## COc1ccc2[nH]c3c(c2c1)CCN(C(=O)CCc1ccccc1)C3c1ccc(Cl)c(Cl)c1 (stereo in doubt; 45) [listing 1 of 2 here]
[1]
  IC50: 160 nM
[2]
  IC50: 760 nM
[3]
  IC50: 160 nM
HCT-116 [4]
  Activity: 10.11%
HCT-116 [5]
  Activity: 13.46%
HCT-116 [6]
  Activity: 25.43%
HCT-116 [7]
  Activity: 30.98%
HCT-116 [8]
  Activity: 32.12%
HCT-116 [9]
  Activity: 78.12%
HCT-116 [10]
  Activity: 88.37%
HCT-116 [11]
  Activity: 67.92%
HCT-116 [12]
  Activity: 93.03%
HCT-116 [13]
  Activity: 93.15%
HCT-116 [14]
  Activity: 1.2%
HCT-116 [15]
  Activity: 2.02%
HCT-116 [16]
  Activity: 32.45%
HCT-116 [17]
  Activity: 11.27%
HCT-116 [18]
  Activity: 2.19%
HCT-116 [19]
  Activity: 2.06%
HCT-116 [20]
  Activity: 35.43%
HCT-116 [21]
  Activity: 19.86%
HCT-116 [22]
  Activity: 10.43%
HCT-116 [23]
  Activity: 20.81%
HCT-116 [24]
  Activity: 4.78%
HCT-116 [25]
  Activity: 4.79%

## COc1ccc2[nH]c3c(c2c1)CCN(C(=O)CCc1ccccc1)C3c1ccc(Cl)c(Cl)c1 (stereo in doubt; 45) [listing 2 of 2 here]
[26]
  inhibition: Active
[27]
  inhibition: Active
[28]
  inhibition: Active
[29]
  inhibition: Active
[30]
  inhibition: Active
HCT-116 [31]
  Activity: Active
HCT-116 [32]
  Activity: Active
HCT-116 [33]
  Activity: Active
HCT-116 [34]
  Activity: Active
HCT-116 [35]
  Activity: Active
Mus musculus
  Activity: Active
HCT-116 [36]
  Activity: Dose-Dependent Effect
